This is an account of results in ChEMBL document CHEMBL1140331, “Iterative approach to the discovery of novel degarelix analogues: substitutions at positions 3, 7, and 8. Part II” (J Med Chem, 2005).

pIC50: −log10 of the molar value. *1 amine or outer side, *2 acyl side, *3 side chain or, on linkers, in order; H or OH if unused. Where a SMILES comes first, the peptide text is derived from it. [ ]: non-standard residue; d: D form. Phe(4-NH(5-NH2triazol-3-yl)) = Nc1nc(Nc2ccc(C[C@H](N)C(=O)O)cc2)n[nH]1; X1 = Nc1nc(Nc2ccc(C[C@@H](N[*:1])C(=O)[*:2])cc2)n[nH]1; dPhe(4-Cl) = N[C@H](Cc1ccc(Cl)cc1)C(=O)O; d2Nal = N[C@H](Cc1ccc2ccccc2c1)C(=O)O; Lys(iPr) = CC(C)NCCCC[C@H](N)C(=O)O; d3Pal = N[C@H](Cc1cccnc1)C(=O)O

The target of this assay is T1, Gonadotropin-releasing hormone receptor (Homo sapiens, UniProt P30968).
T1 sequence (P30968 whole entry): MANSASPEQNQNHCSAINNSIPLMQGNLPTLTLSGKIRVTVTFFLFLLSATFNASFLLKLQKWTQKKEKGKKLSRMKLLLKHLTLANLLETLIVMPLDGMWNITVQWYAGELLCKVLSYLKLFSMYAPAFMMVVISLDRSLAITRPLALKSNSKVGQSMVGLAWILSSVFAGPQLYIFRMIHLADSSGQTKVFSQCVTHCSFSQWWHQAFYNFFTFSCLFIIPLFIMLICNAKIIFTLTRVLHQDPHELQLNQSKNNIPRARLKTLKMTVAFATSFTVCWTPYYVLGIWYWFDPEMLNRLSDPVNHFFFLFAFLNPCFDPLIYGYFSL
The assay can be described thus: Antagonism of GnRH response in HEK293 cells expressing human GnRH receptor. The class given is functional, cell-based. A digest of the protocol:
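HEK293 cells stably carrying cloned human GnRH receptor and luciferase reporter under LH α-subunit promoter; cultured in phenol red-free DMEM, 10% FBS, G418 0.4 mg/mL; plated 5×10^4 cells/well, overnight 37 °C. Compound (11 half-log concentrations, duplicate, 1% DMSO) preincubated 10 min, then GnRH 1 nM final, ≥5 h; luminescence read; % of control cps (blank-subtracted) gives IC50.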

Regarding `CC(=O)N[C@H](Cc1ccc2ccccc2c1)C(=O)N[C@H](Cc1ccc(Cl)cc1)C(=O)N[C@H](Cc1cccnc1)C(=O)N[C@@H](CO)C(=O)N[C@@H](Cc1ccc(Nc2n[nH]c(N)n2)cc1)C(=O)N[C@H](Cc1ccc(Nc2n[nH]c(N)n2)cc1)C(=O)N[C@@H](CC(C)C)C(=O)N[C@@H](CCCCNC(C)C)C(=O)N1CCC[C@H]1C(=O)N[C@H](C)C(N)=O` [PRAZARELIX ACETATE] (Ac-[d2Nal][dPhe(4-Cl)][d3Pal]S[Phe(4-NH(5-NH2triazol-3-yl))][X1]L[Lys(iPr)]P[dA]-NH2), the pIC50 is 8.85.
